Reference: ChEMBL document CHEMBL1150680, “Anti-inflammatory constituents and new pterocarpanoid of Crotalaria pallida” (J Nat Prod, 2003)

Key:
[1] = Antiinflammatory activity in fMLP/cytochalasin B stimulated rat neutrophils assessed as inhibition of lysozyme release preincubated for 10 mins measured 45 mins after fMLP/cytochalasin B challenge; format: functional, cell-based; settings: Neutrophil
Method in brief: (§1)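 Rat blood neutrophils were isolated in EDTA by dextran sedimentation, Ficoll-Hypaque and hypotonic lysis, then suspended in HBSS at 1 × 10⁷ cells/mL. Preincubated 10 min at 37 °C with drug or DMSO (final ≤0.5%), then challenged with fMLP (1 μM)/cytochalasin B (5 μg/mL). After 45 min, supernatant lysozyme and β-glucuronidase were expressed as percent of the Triton X-100 total content.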

[2] = Antiinflammatory activity in fMLP/cytochalasin B stimulated rat neutrophils assessed as inhibition of lysozyme release at 10 uM preincubated for 10 mins measured 45 mins after fMLP/cytochalasin B challenge relative to control; format: functional; settings: Neutrophil; method in brief: as §1
[3] = Antiinflammatory activity in fMLP/cytochalasin B stimulated rat neutrophils assessed as lysozyme release at 10 uM preincubated for 10 mins measured 45 mins after fMLP/cytochalasin B challenge relative to control; format: functional, Neutrophil; method in brief: as §1
[4] = Antiinflammatory activity in fMLP/cytochalasin B stimulated rat neutrophils assessed as inhibition of beta-glucuronidase release at 10 uM preincubated for 10 mins measured 45 mins after fMLP/cytochalasin B challenge relative to control; format: functional, Neutrophil; parameters: Activity: scale not given: the % may be the effect or the level left; method in brief: as §1
[5] = test system: N9; assay: Antiinflammatory activity in LPS/IFN-gamma-stimulated mouse N9 cells assessed as inhibition of nitric oxide production at 10 uM pretreated 1 hr before LPS/IFNgamma challenge relative to control
[6] = Antiinflammatory activity in fMLP/cytochalasin B stimulated rat neutrophils assessed as inhibition of lysozyme release at 3 ug/ml preincubated for 10 mins measured 45 mins after fMLP/cytochalasin B challenge relative to control; format: functional; settings: Neutrophil; method in brief: as §1
[7] = Antiinflammatory activity in fMLP/cytochalasin B stimulated rat neutrophils assessed as beta-glucuronidase release at 3 ug/ml preincubated for 10 mins measured 45 mins after fMLP/cytochalasin B challenge relative to control; format: functional, Neutrophil; settings: in the assay text read “3 uM” for “3 ug/ml”; method in brief: as §1
[8] = test system: RAW264.7; assay: Toxicity in LPS-stimulated mouse RAW264.7 cells assessed as LDH release at 30 uM; format: cell-based; settings: raw264.7, 30 µM
Method in brief: (§2)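 Cytotoxicity in LPS-stimulated RAW 264.7 or LPS/IFN-γ-stimulated N9 cultures, assessed by LDH release assay and trypan blue exclusion.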

[9] = Antiinflammatory activity in fMLP/cytochalasin B stimulated rat neutrophils assessed as inhibition of beta-glucuronidase release at 3 uM preincubated for 10 mins measured 45 mins after fMLP/cytochalasin B challenge relative to control; parameters: scale not given: the % may be the effect or the level left
[10] = test system: RAW264.7; assay: Antiinflammatory activity in LPS-stimulated mouse RAW264.7 cells assessed as inhibition of nitric oxide production pretreated 1 hr before LPS challenge; format: functional, cell-based
Method in brief: (§3)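 RAW 264.7 mouse macrophage-like cells in DMEM with 10% FCS, plated at 2 × 10⁵ cells/well and adhered overnight. Pretreated with test drug or DMSO (final ≤0.5%) for 1 h at 37 °C, then stimulated with LPS (E. coli 0111:B4, 1 μg/mL) for 24 h. Nitrite in the medium was measured by Griess reaction (A550) against a NaNO₂ standard curve. Mean ± SEM, n = 3.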

[11] = test system: RAW264.7; assay: Antiinflammatory activity in LPS-stimulated mouse RAW264.7 cells assessed as inhibition of nitric oxide production at 3 uM pretreated 1 hr before LPS challenge relative to control; format: functional; method in brief: as §3
[12] = Antiinflammatory activity in fMLP/cytochalasin B stimulated rat neutrophils assessed as lysozyme release at 3 ug/ml preincubated for 10 mins measured 45 mins after fMLP/cytochalasin B challenge relative to control; format: functional, Neutrophil; settings: in the assay text read “3 uM” for “3 ug/ml”; method in brief: as §1
[13] = Antiinflammatory activity in fMLP/cytochalasin B stimulated rat neutrophils assessed as inhibition of beta-glucuronidase release preincubated for 10 mins measured 45 mins after fMLP/cytochalasin B challenge; format: functional, cell-based; settings: Neutrophil; method in brief: as §1
[14] = test system: RAW264.7; assay: Antiinflammatory activity in LPS-stimulated mouse RAW264.7 cells assessed as inhibition of nitric oxide production at 30 uM pretreated 1 hr before LPS challenge relative to control; format: functional; method in brief: as §3
[15] = Antiinflammatory activity in fMLP/cytochalasin B stimulated rat neutrophils assessed as beta-glucuronidase release at 10 uM preincubated for 10 mins measured 45 mins after fMLP/cytochalasin B challenge relative to control; format: functional, Neutrophil; method in brief: as §1
[16] = Antiinflammatory activity in fMLP/cytochalasin B stimulated rat neutrophils assessed as inhibition of beta-glucuronidase release at 1 ug/ml preincubated for 10 mins measured 45 mins after fMLP/cytochalasin B challenge relative to control; format: functional, Neutrophil; parameters: scale not given: the % may be the effect or the level left; settings: in the assay text read “1 uM” for “1 ug/ml”; method in brief: as §1
[17] = test system: N9; assay: Toxicity in LPS/IFN-gamma-stimulated mouse N9 cells assessed as LDH release at 30 uM; format: cell-based; settings: n9, 30 µM; method in brief: as §2
[18] = test system: RAW264.7; assay: Antiinflammatory activity in LPS-stimulated mouse RAW264.7 cells assessed as inhibition of nitric oxide production at 10 uM pretreated 1 hr before LPS challenge relative to control; format: functional; method in brief: as §3
[19] = Antiinflammatory activity in fMLP/cytochalasin B stimulated rat neutrophils assessed as beta-glucuronidase release at 1 ug/ml preincubated for 10 mins measured 45 mins after fMLP/cytochalasin B challenge relative to control; format: functional, Neutrophil; settings: in the assay text read “1 uM” for “1 ug/ml”; method in brief: as §1
[20] = test system: N9; assay: Antiinflammatory activity in LPS/IFN-gamma-stimulated mouse N9 cells assessed as inhibition of nitric oxide production at 3 uM pretreated 1 hr before LPS/IFNgamma challenge relative to control; format: functional
Method in brief: (§4)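 N9 murine microglial line in Iscove's modified DMEM with 5% heat-inactivated FCS, 8 × 10⁴ cells/well. Pretreated for 1 h at 37 °C with drug or DMSO (final ≤0.5%), then stimulated with LPS (10 ng/mL) plus IFN-γ (10 unit/mL) for 24 h. Medium nitrite was read by Griess reaction at 550 nm with a NaNO₂ standard. Mean ± SEM, n = 3.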

[21] = Antiinflammatory activity in fMLP/cytochalasin B stimulated rat neutrophils assessed as lysozyme release at 1 ug/ml preincubated for 10 mins measured 45 mins after fMLP/cytochalasin B challenge relative to control; format: functional, Neutrophil; settings: in the assay text read “1 uM” for “1 ug/ml”; method in brief: as §1
[22] = test system: N9; assay: Antiinflammatory activity in LPS/IFN-gamma-stimulated mouse N9 cells assessed as inhibition of nitric oxide production pretreated 1 hr before LPS/IFNgamma challenge
[23] = Antiinflammatory activity in fMLP/cytochalasin B stimulated rat neutrophils assessed as beta-glucuronidase release at 30 uM preincubated for 10 mins measured 45 mins after fMLP/cytochalasin B challenge relative to control; format: functional, Neutrophil; method in brief: as §1
[24] = test system: N9; assay: Antiinflammatory activity in LPS-stimulated mouse N9 cells assessed as inhibition of nitric oxide production at 1 uM pretreated 1 hr before LPS challenge relative to control; format: functional; method in brief: as §4
[25] = Antiinflammatory activity in fMLP/cytochalasin B stimulated rat neutrophils assessed as inhibition of lysozyme release at 30 uM preincubated for 10 mins measured 45 mins after fMLP/cytochalasin B challenge relative to control; format: functional; settings: Neutrophil; method in brief: as §1
[26] = Antiinflammatory activity in fMLP/cytochalasin B stimulated rat neutrophils assessed as inhibition of beta-glucuronidase release at 30 uM preincubated for 10 mins measured 45 mins after fMLP/cytochalasin B challenge relative to control; format: functional; settings: Neutrophil, read-out: INH; method in brief: as §1
[27] = Antiinflammatory activity in fMLP/cytochalasin B stimulated rat neutrophils assessed as lysozyme release at 30 uM preincubated for 10 mins measured 45 mins after fMLP/cytochalasin B challenge relative to control; format: functional, Neutrophil; method in brief: as §1

| SMILES | inhibition at 10 µM [2] | Activity [3] | inhibition at 10 µM [5] | Activity [8] | IC50 [10] | inhibition at 3 µM [11] | IC50 [13] | inhibition at 30 µM [14] | Activity [15] | Activity [17] | inhibition at 10 µM [18] | inhibition at 3 µM [20] | IC50 [22] | further results |
| --- | --- | --- | --- | --- | --- | --- | --- | --- | --- | --- | --- | --- | --- | --- |
| C=C(C)c1cc2c3c(ccc2o1)[C@@H]1COc2cc(O)ccc2[C@@H]1O3 [CROTAFURAN A] | 56.2% | 23.6% | 45.6% | Toxic | 23 µM | -5.1% | 7.8 µM | 59.5% | 16.5% | Toxic | 20.6% | 15.4% |  | IC50 [1]: 9.5 µM; Activity [4]: 55.8%; inhibition at 3 µg/mL [6]: 14%; Activity [7]: 24.8%; Activity [9]: 33.4%; Activity [12]: 46.9%; Activity [16]: 6.9%; Activity [19]: 34.7%; Activity [21]: 54.2% |
| CC(=N)NCc1cccc(CN)c1 [1400W] |  |  |  |  | 2.3 µM |  |  |  |  |  |  |  | 3.6 µM |  |
| CC(=O)c1cc2c3c(ccc2o1)[C@@H]1COc2cc(O)ccc2[C@@H]1O3 [CROTAFURAN B] | -7.8% | 58.9% | 50.4% | Toxic | 19 µM | 3.2% |  | 64.4% | 37.7% | Toxic | 25.6% | 29% | 9.4 µM | Activity [23]: 35.3%; inhibition at 1 µM [24]: 4.2%; inhibition at 10 µM ([4]; Rattus norvegicus, Neutrophil): -0.9%; inhibition at 30 µM [25]: -0.4%; inhibition at 30 µM [26]: 5.1%; Activity [27]: 55.1% |
| CN1CCN(CCCN2c3ccccc3Sc3ccc(C(F)(F)F)cc32)CC1 [TRIFLUOPERAZINE] |  |  |  |  |  |  | 12.2 µM |  |  |  |  |  |  |  |
